Laboratory results as given in ChEMBL document CHEMBL1147648, “Substituted coumarins as potent 5-lipoxygenase inhibitors” (Bioorg Med Chem Lett, 2006).

Assays:
[1] = target: T1, Polyunsaturated fatty acid 5-lipoxygenase (Homo sapiens, UniProt P09917); test: Inhibition of LTB4 production in calcium ionophore A-23187-stimulated human whole blood; format: functional, tissue-based
T1 sequence (P09917 whole entry): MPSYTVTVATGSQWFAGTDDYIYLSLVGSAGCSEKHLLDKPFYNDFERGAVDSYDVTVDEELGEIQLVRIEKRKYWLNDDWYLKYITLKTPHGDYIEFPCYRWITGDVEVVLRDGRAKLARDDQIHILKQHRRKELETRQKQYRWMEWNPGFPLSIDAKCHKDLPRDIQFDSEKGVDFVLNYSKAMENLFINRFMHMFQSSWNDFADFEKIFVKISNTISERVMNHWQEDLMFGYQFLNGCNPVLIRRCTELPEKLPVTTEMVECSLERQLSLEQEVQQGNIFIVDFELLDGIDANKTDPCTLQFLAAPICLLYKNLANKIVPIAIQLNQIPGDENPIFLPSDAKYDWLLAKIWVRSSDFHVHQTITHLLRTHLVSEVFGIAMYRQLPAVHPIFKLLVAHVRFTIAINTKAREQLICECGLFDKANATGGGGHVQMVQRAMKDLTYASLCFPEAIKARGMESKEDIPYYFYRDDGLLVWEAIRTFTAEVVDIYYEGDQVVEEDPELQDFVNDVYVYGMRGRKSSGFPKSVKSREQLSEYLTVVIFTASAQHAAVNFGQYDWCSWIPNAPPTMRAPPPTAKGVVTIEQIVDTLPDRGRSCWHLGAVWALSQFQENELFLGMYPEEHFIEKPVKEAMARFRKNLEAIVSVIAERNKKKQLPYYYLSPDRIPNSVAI

[2] = target: T1, Polyunsaturated fatty acid 5-lipoxygenase; test: Inhibition of human 5-LO
[3] = target: T1, Polyunsaturated fatty acid 5-lipoxygenase; test: Inhibition of LTB4 production in calcium ionophore A-23187-stimulated human polymorphonuclear leukocyte; format: functional
[4] = Oral bioavailability in squirrel monkey at 10 mg/kg, po; format: ADME, organism-based, Saimiri sciureus; conditions: in vivo
[5] = target: T2, Polyunsaturated fatty acid 5-lipoxygenase (Rattus norvegicus) (UniProt P12527); test: Activity against carrageenan-induced inflammation in orally dosed rat pleural cavity assessed as inhibition of LTB4 biosynthesis after 2 hrs; format: functional, organism-based
T2 sequence (whole entry): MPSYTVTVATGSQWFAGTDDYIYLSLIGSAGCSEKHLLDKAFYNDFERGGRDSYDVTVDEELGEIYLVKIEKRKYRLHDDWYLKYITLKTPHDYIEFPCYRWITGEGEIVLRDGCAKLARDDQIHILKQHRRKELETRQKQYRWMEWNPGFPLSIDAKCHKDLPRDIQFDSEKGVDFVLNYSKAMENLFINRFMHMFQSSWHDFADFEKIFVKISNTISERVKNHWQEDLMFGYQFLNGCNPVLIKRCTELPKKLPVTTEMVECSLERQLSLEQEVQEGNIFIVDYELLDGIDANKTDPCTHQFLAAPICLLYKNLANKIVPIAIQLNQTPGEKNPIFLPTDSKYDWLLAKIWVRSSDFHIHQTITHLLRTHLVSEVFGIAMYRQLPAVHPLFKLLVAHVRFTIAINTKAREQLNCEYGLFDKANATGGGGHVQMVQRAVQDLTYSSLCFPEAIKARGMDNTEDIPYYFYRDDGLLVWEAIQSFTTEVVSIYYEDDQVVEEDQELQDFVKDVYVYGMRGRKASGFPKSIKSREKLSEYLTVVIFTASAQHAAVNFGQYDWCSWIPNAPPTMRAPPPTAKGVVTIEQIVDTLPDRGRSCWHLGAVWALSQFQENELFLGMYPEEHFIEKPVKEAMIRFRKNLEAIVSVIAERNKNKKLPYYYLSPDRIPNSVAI

[6] = Cmax in rat at 20 mg/kg, po; format: ADME, organism-based; design: dose 20 mg/kg, route oral; conditions: in vivo
Outline: (§1)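 Rats dosed orally at 20 mg/kg in 0.5% methocel, given as the water-soluble sodium salt of the hydroxy-acid precursor that cyclizes to the coumarin.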

[7] = Cmax in squirrel monkey at 10 mg/kg, po after 2 hrs; format: ADME, organism-based, Saimiri sciureus; design: dose 10 mg/kg, route oral; conditions: in vivo
[8] = Oral bioavailability in rat at 20 mg/kg, po; format: ADME, organism-based; conditions: in vivo; outline: as §1
Rattus norvegicus = test: Oral absorption in rat at 20 mg/kg, po; format: ADME, organism-based; design: dose 20 mg/kg, route oral; conditions: in vivo; outline: as §1

In the case of `O=c1cc(-c2ccc(F)cc2)c2ccc(COc3cc(F)cc(C(O)(C(F)(F)F)C(F)(F)F)c3)cc2o1`, the IC50 [1] is reported as 150 nM, the IC50 [2] is reported as 55 nM and the IC50 [3] is reported as 1.9 nM.

For `O=C([O-])/C=C(/c1ccc(F)cc1)c1ccc(Sc2cc(F)cc(C(O)(C(F)(F)F)C(F)(F)F)c2)cc1[O-].[Na+].[Na+]`, the bioavailability [4] was 30%, the ED50 [5] was 1.6 mg/kg and the Cmax [6] was 16 µM. The Cmax [7] was 1.2 µM and the bioavailability [8] was 100%.

For `O=c1cc(-c2ccc(F)cc2)c2ccc(Sc3cc(F)cc(C(O)(C(F)(F)F)C(F)(F)F)c3)cc2o1`, the Fa (Rattus norvegicus) was “Not Active”.

Compound `O=c1cc(-c2ccoc2)c2ccc(COc3cc(F)cc([C@]4(O)C[C@H]5CO[C@@H](C4)O5)c3)cc2o1` has an IC50 [1] of 48 nM, an IC50 [2] of 200 nM and an IC50 [3] of 3 nM.

Compound `O=c1cc(-c2ccccc2)c2ccc(Sc3cc(F)cc(C(O)(C(F)(F)F)C(F)(F)F)c3)cc2o1` has an IC50 [1] of 88 nM, an IC50 [2] of 26 nM and an IC50 [3] of 0.5 nM.

Compound `O=c1cc(-c2ccoc2)c2ccc(Sc3cc(F)cc(C(O)(C(F)(F)F)C(F)(F)F)c3)cc2o1` has an IC50 [1] of 52 nM, an IC50 [2] of 9 nM and an IC50 [3] of 0.8 nM.
